Ki and Ratio Ki data for 15 compounds are collected here from ChEMBL document CHEMBL3351530, “Analysis of subpocket selectivity and identification of potent selective inhibitors for matriptase and matriptase-2” (J Med Chem, 2014).

Assay [1] concerns the target T1, Transmembrane protease serine 6 (Homo sapiens, UniProt Q8IU80).
T1 sequence (Q8IU80 whole entry): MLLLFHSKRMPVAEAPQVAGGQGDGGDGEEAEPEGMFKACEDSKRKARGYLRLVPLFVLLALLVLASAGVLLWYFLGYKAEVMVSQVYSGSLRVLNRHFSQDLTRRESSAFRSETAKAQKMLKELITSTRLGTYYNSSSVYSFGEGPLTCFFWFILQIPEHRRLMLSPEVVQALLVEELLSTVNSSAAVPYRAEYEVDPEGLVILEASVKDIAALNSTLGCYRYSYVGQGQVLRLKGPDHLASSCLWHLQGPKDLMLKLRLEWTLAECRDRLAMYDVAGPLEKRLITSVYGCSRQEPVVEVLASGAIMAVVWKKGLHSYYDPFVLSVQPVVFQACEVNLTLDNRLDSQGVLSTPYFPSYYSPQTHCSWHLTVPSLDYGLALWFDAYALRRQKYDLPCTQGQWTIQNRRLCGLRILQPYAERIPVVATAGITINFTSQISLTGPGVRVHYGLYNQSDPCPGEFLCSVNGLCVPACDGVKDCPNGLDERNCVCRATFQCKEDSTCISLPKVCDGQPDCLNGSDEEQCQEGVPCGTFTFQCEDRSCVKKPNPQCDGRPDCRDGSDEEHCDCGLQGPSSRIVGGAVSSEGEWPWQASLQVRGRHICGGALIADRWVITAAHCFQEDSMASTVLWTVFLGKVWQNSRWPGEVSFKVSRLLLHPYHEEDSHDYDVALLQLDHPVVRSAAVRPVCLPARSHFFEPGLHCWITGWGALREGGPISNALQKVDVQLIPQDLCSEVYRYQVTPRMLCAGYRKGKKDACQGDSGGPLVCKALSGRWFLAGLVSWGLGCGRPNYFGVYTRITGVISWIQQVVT
Description: Inhibition of human recombinant matriptase-2 using Boc-Gln-Ala-Arg-AMC as substrate by microplate reader analysis. The essentials: (§1)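 Recombinant human matriptase (aa 596−[…]) or matriptase-2 (aa 78−811), active-site titrated with MUGB; 1 nM enzyme at room temperature in 50 mM Tris-HCl, 15 mM NaCl, pH 7.4. AMC release read at 360/441 nm. If inhibition occurred at I/E = 10, Ki came from a Morrison fit; otherwise from substrate-velocity curves fitted to the best reversible model. At least 3 runs in duplicate, mean ± SD.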

The species named for assay [2] is Homo sapiens. Description: Selectivity ratio of Ki for human recombinant matriptase-2 to Ki for human recombinant matriptase.
Assay [3] has as its target T2, Suppressor of tumorigenicity 14 protein (Homo sapiens, UniProt Q9Y5Y6).
T2 sequence (Q9Y5Y6 whole entry): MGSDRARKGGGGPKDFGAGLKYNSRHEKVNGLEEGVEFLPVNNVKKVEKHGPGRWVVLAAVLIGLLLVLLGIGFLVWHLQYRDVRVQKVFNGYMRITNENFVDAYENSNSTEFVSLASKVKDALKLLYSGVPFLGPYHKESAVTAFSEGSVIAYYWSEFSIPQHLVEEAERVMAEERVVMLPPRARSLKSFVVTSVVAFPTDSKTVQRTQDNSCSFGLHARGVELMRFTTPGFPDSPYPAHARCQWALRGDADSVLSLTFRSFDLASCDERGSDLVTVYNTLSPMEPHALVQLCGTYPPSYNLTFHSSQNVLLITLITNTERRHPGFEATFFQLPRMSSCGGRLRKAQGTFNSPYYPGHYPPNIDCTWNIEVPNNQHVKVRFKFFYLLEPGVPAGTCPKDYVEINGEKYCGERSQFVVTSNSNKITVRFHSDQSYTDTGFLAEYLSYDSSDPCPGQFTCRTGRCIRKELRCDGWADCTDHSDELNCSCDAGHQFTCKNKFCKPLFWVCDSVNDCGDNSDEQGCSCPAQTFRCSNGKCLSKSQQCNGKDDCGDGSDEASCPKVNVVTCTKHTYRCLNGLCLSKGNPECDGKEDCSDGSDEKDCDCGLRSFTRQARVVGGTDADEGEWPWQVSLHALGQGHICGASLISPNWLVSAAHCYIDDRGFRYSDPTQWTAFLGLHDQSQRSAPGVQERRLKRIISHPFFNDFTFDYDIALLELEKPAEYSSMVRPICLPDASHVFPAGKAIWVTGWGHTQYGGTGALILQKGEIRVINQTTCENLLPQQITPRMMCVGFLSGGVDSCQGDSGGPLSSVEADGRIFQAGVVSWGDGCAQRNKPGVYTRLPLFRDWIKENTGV
The assay is described as follows: Inhibition of human recombinant matriptase using Boc-Gln-Ala-Arg-AMC as substrate by microplate reader analysis. The gist of the method:
as §1

The species named for assay [4] is Homo sapiens. The assay is described as follows: Selectivity ratio of Ki for human recombinant matriptase to Ki for human recombinant matriptase-2.

SMILES strings stand for the structures.

The term Ki denotes the equilibrium dissociation constant of an inhibitor or competing ligand from its target. Consider `N=C(N)NCCC[C@H](NC(=O)[C@@H](N)Cc1c[nH]c2ccccc12)C(=O)N[C@@H](CCC(=O)O)C(=O)N[C@@H](CCCNC(=N)N)C(=O)c1nc2ccccc2s1`, for which the Ki in assay [1] is 46.8 nM; in assay [3] it was 14.7 nM. In addition, in assay [2], the Ratio Ki is 3.

With `C[C@H](NC(=O)[C@H](CC(N)=O)NC(=O)[C@@H](N)CCCCN)C(=O)N[C@@H](CCCNC(=N)N)C(=O)c1nc2ccccc2s1`, the Ki in assay [1] was found to be 24.8 nM; in assay [3], 0.45 nM. The Ratio Ki in assay [2] amounted to 62.

On to `CC(C)C[C@H](NC(=O)[C@@H](N)CCCNC(=N)N)C(=O)N[C@@H](CO)C(=O)N[C@@H](CCCNC(=N)N)C(=O)c1nc2ccccc2s1`, for which the Ki in assay [1] came out at 2.48 nM; in assay [3], 1.4 nM. Moreover, in assay [2], the Ratio Ki was determined as 1.79.

Take `N=C(N)NCCC[C@H](NC(=O)[C@@H]1CCCN1C(=O)[C@H](CCC(N)=O)NC(=O)[C@@H](N)CCCNC(=N)N)C(=O)c1nc2ccccc2s1`: the Ki in assay [1] came to 7.8 nM; in assay [3] it was 0.061 nM. Besides, the Ratio Ki in assay [2] is 128.

For the compound `CC(C)C[C@H](N)C(=O)N[C@@H](Cc1c[nH]c2ccccc12)C(=O)N[C@@H](Cc1c[nH]c2ccccc12)C(=O)N[C@@H](CCCNC(=N)N)C(=O)c1nc2ccccc2s1`, the Ki in assay [1] amounted to 1.98 nM; in assay [3] it was 3.22 nM. The figures for the Ratio Ki in assay [2] and in assay [4] were 0.63 and 2, respectively.

Turning to `N=C(N)NCCC[C@H](NC(=O)[C@H](Cc1ccc(O)cc1)NC(=O)[C@H](CCC(N)=O)NC(=O)[C@@H](N)CCCNC(=N)N)C(=O)c1nc2ccccc2s1`, the Ki in assay [1] turned out to be 0.74 nM; in assay [3] it was 0.18 nM. Besides, the Ratio Ki in assay [2] was found to be 4.

As to `N=C(N)NCCC[C@H](NC(=O)[C@H](Cc1ccc(O)cc1)NC(=O)[C@H](CS)NC(=O)[C@@H](N)Cc1c[nH]c2ccccc12)C(=O)c1nc2ccccc2s1`, the Ki in assay [1] is 1.03 nM; in assay [3], 7.98 nM. For the same compound, the Ratio Ki is 0.13 in assay [2] and 8 in assay [4].

Turning to `C[C@H](NC(=O)[C@H](CCC(N)=O)NC(=O)[C@@H](N)CO)C(=O)N[C@@H](CCCNC(=N)N)C(=O)c1nc2ccccc2s1`, the figures for the Ki in assay [1] and in assay [3] were 34.8 nM and 0.092 nM, respectively. Further, the Ratio Ki in assay [2] stood at 378.

Consider `N=C(N)NCCC[C@H](NC(=O)[C@@H]1CCCN1C(=O)[C@H](CC(N)=O)NC(=O)[C@@H](N)CCCNC(=N)N)C(=O)c1nc2ccccc2s1`, for which the Ki in assay [1] turned out to be 47.8 nM; in assay [3], 0.91 nM. Besides, the Ratio Ki in assay [2] is 49.

Take `C[C@H](NC(=O)[C@H](Cc1ccc(O)cc1)NC(=O)[C@@H](N)CCCNC(=N)N)C(=O)N[C@@H](CCCNC(=N)N)C(=O)c1nc2ccccc2s1`: the Ki in assay [1] was 6.3 nM; in assay [3], 0.14 nM. Moreover, the Ratio Ki in assay [2] came to 45.

Regarding `C[C@H](NC(=O)[C@H](CCCNC(=N)N)NC(=O)[C@@H](N)CCCNC(=N)N)C(=O)N[C@@H](CCCNC(=N)N)C(=O)c1nc2ccccc2s1`, the Ki came out at 15.4 nM in assay [1] and 0.72 nM in assay [3]. Further, the Ratio Ki in assay [2] was found to be 22.

Take `C[C@H](NC(=O)[C@H](CCCCN)NC(=O)[C@@H](N)Cc1ccc(O)cc1)C(=O)N[C@@H](CCCNC(=N)N)C(=O)c1nc2ccccc2s1`: the inhibition constant Ki was 20.8 nM in assay [1] and 0.89 nM in assay [3]. For the same compound, the Ratio Ki in assay [2] was 23.

On to `CC(C)[C@H](NC(=O)[C@H](Cc1ccc(O)cc1)NC(=O)[C@@H](N)Cc1ccc(O)cc1)C(=O)N[C@@H](CCCNC(=N)N)C(=O)c1nc2ccccc2s1`, for which the Ki was determined as 2.56 nM in assay [1] and 31.5 nM in assay [3]. For the same compound, the figures for the Ratio Ki in assay [2] and in assay [4] were 0.08 and 13, respectively.

As for `CC(C)C[C@H](N)C(=O)N[C@@H](CCC(N)=O)C(=O)N[C@@H](C)C(=O)N[C@@H](CCCNC(=N)N)C(=O)c1nc2ccccc2s1`, the figures for the Ki in assay [1] and in assay [3] were 13.5 nM and 0.15 nM, respectively. Further, in assay [2], the Ratio Ki was 90.

On to `N=C(N)NCCC[C@H](NC(=O)[C@H](Cc1ccccc1)NC(=O)[C@H](CCC(N)=O)NC(=O)[C@@H](N)CCCNC(=N)N)C(=O)c1nc2ccccc2s1`, for which the Ki in assay [1] is 1.4 nM; in assay [3], 0.23 nM. The Ratio Ki in assay [2] is 6.
